We go through 14 molecules from ChEMBL document CHEMBL1128539, “Novel antagonists of platelet-activating factor. 2. Synthesis and structure-activity relationships of potent and long-acting heterofused [1,5]benzodiazepine and [1,4]diazepine derivatives of 2-methyl-1-phenylimidazo[4,5-c]pyridine” (J Med Chem, 1995).

One may read the IC50 as the concentration needed to halve the response being measured.

The subject of data set [1] is Canis familiaris. Kind of data set: Duration of action in Conscious Dog at a dose of […] po. Format: ADME, organism-based, Canis lupus familiaris. More on the design: dose 0.025 mg/kg, route oral. The note with it: in vivo.
For data set [2], the system named is Canis familiaris. The data set can be described thus: Duration of action in Conscious Dog at a dose of 0.05 mg/kg po. Set-up: dose 0.05 mg/kg, route oral. The note with it: in vivo. Format: ADME, organism-based, Canis lupus familiaris.
Data set [3] concerns Canis familiaris. The data set can be described thus: Duration of action in Conscious Dog at a dose of 0.1 mg/kg po. Format: ADME, organism-based, Canis lupus familiaris. Set-up: dose 0.1 mg/kg, route oral. The note with it: in vivo.
The test system of data set [4] is Canis familiaris. Kind of data set: Duration of action in Conscious Dog at a dose of 0.2 mg/kg po. More on the design: dose 0.2 mg/kg, route oral. Format: ADME, organism-based, Canis lupus familiaris. The note with it: in vivo.
Data set [5] deals with Canis familiaris. The data set can be described thus: Duration of action in Conscious dog at a dose of 0.2 mg/kg po. Format: ADME, organism-based, Canis lupus familiaris. Set-up: dose 0.2 mg/kg, route oral. The following applies: in vivo.
Data set [6] has as its system Canis familiaris. Kind of data set: Duration of action in Conscious Dog at a dose of 0.075 mg/kg po. It counts as ADME, organism-based, Canis lupus familiaris. More on the design: dose 0.075 mg/kg, route oral. The following applies: in vivo.
Data set [7] relates to Canis familiaris. The data set can be described thus: Duration of action in Conscious Dog at a dose of […] po. It counts as ADME, organism-based, Canis lupus familiaris. The note with it: in vivo.
Data set [8] relates to Canis familiaris. The data set can be described thus: Duration of action in Conscious Dog at a dose of 0.3 mg/kg po. The note with it: in vivo. More on the design: dose 0.3 mg/kg, route oral. It counts as ADME, organism-based, Canis lupus familiaris.
The subject of data set [9] is Canis familiaris. Kind of data set: Duration of action in Conscious Dog at a dose of 0.5 mg/kg po. More on the design: dose 0.5 mg/kg, route oral. The note with it: in vivo. Format: ADME, organism-based, Canis lupus familiaris.
For data set [10], the system named is Canis familiaris. The data set can be described thus: Duration of action in Conscious Dog at a dose of 0.15 mg/kg po. It counts as ADME, organism-based, Canis lupus familiaris. Set-up: dose 0.15 mg/kg, route oral. The following applies: in vivo.
The test system of data set [11] is Canis familiaris. Kind of data set: Duration of action in Conscious Dog at 0.1 mg/kg po. It counts as ADME, organism-based, Canis lupus familiaris. Set-up: dose 0.1 mg/kg, route oral. The following applies: in vivo. Summed up:
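Conscious dogs. Before dosing, each dog's minimum PAF concentration giving irreversible whole-blood aggregation was set (30–50 nM). Compound was given by gavage in minimal 0.01 M HCl. Blood drawn 2 h later was challenged ex vivo with 10× (or 30×) that PAF level. If uninhibited, a larger second dose was given and blood resampled 2 h later. If inhibited, sampling continued until predose aggregation returned.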

Data set [12] addresses Platelet-activating factor receptor (Oryctolagus cuniculus). The data set can be described thus: In vitro antagonist activity against platelet activating factor (PAF) receptor, using washed rabbit platelets.

Take `Cc1nc2cnccc2n1-c1ccc(C2=Nc3c(-c4cccnc4)nn(C)c3N(C)C(=O)C2)cc1`: the Duration of action in the data set on Canis familiaris [1] is 9 h; with Canis familiaris [2], > 10 h.

In turn, `Cc1cc(C)c2c(n1)N(C)C(=O)CC(c1ccc(-n3c(C)nc4cnccc43)cc1)=N2` displayed a Duration of action with Canis familiaris [3] of 9 h.

Take `CCN(CC)C(=O)c1cnc2c(c1)N=C(c1ccc(-n3c(C)nc4cnccc43)cc1)CC(=O)N2C`: the Duration of action in the data set with Canis familiaris [3] came to 4 h.

Molecule `Cc1nn(C)c2c1N=C(c1ccc(-n3c(C)nc4cnccc43)cc1)CC(=O)N2C` gave a Duration of action in the data set with Canis familiaris [4] of 4 h.

For the molecule `Cc1nc2cnccc2n1-c1ccc(C2=Nc3c(-c4ccccc4)nn(C)c3N(C)C(=O)C2)cc1`, in the data set with Canis familiaris [3], the Duration of action was > 8 h.

Take `Cc1nc2cnccc2n1-c1ccc(C2=Nc3cc(Cl)c(Cl)cc3-n3ccnc3C2)cc1`: the Duration of action in the data set with Canis familiaris [5] is 7 h.

Take `Cc1nc2cnccc2n1-c1ccc(C2=Nc3c(C4CCCCC4)nn(C)c3N(C)C(=O)C2)cc1`: the values for the Duration of action in the data set with Canis familiaris [1] and with Canis familiaris [6] were 0 h and 8 h, respectively.

`Cc1nc2cnccc2n1-c1ccc(C2=Nc3cc(C(=O)N4CCOCC4)cnc3N(C)C(=O)C2)cc1`: the Duration of action in the data set with Canis familiaris [7] was 2 h.

`CCOC(=O)C1=C(c2ccc(-n3c(C)nc4cnccc43)cc2)NC(C)=C(C(=O)Nc2ccccn2)C1c1ccccc1Cl` (centres undefined) returned a Duration of action in the data set on Canis familiaris [6] of 8 h.

`Cc1nn(C)c2c1N=C(c1ccc(-n3c(C)nc4cnccc43)cc1)CC(=O)N2`: in the data set with Canis familiaris [8], the Duration of action was 0 h.

In the case of `Cc1cc(C)c2c(n1)NC(=O)CC(c1ccc(-n3c(C)nc4cnccc43)cc1)=N2`, the figures for the Duration of action in the data set on Canis familiaris [9] and with Canis familiaris [10] were < 8 h and 0 h, respectively.

As for `Cc1nc2cnccc2n1-c1ccc(C2=Nc3cc(Br)cnc3N(C)C(=O)C2)cc1`, the Duration of action in the data set with Canis familiaris [4] came out at 4 h.

On to `Cc1nn(C)c2c1NC(=O)CC(c1ccc(-n3c(C)nc4cnccc43)cc1)=N2`, for which the Duration of action in the data set on Canis familiaris [9] is > 8 h; in the data set with Canis familiaris [10], 0 h.

Regarding `Cc1nnc2n1-c1sc3c(c1C(c1ccccc1Cl)=NC2)CC(C(=O)N1CCOCC1)C3` (centres undefined) [BEPAFANT], in the data set with Canis familiaris [11], the Duration of action was determined as 7 h. This molecule also gave an IC50 in data set [12] of 73 nM.
